From ChEMBL document CHEMBL1154420, “Role of a qnr-like gene in the intrinsic resistance of Enterococcus faecalis to fluoroquinolones” (2007) come the findings set out here.

Test [1] has as its system Escherichia coli. Nature of the test: Antibacterial activity against Escherichia coli DH10B containing ORI23::qnr-cat promoter mutant by twofold dilution method. The class given is functional. To be noted: K-12 substr. DH10B. Put shortly:
(§1)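 Heterologous hosts carrying pORI23 or pORI23::qnr-cat (cat reporter downstream of qnr); MICs of ofloxacin, ciprofloxacin, levofloxacin, sparfloxacin and moxifloxacin by standard twofold dilution. Transformants selected on erythromycin 500 μg/ml plus chloramphenicol 20 μg/ml (E. coli DH10B) or erythromycin 5 μg/ml plus chloramphenicol 5 μg/ml (S. aureus, L. lactis). Blood-supplemented agar for L. lactis.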

Test [2] concerns Enterococcus faecalis. Nature of the test: Antibacterial activity against Enterococcus faecalis JH2-2 by broth microdilution method. The class given is functional.
For test [3], the system named is Enterococcus faecalis. As to the kind of experiment: Antibacterial activity against Enterococcus faecalis JH2-2-omega-pG1KT mutant with inactivated qnr gene by broth microdilution method. It is filed as functional.
In test [4] the test system is Enterococcus faecalis. As to the kind of experiment: Antibacterial activity against Enterococcus faecalis JH2-2-delta-pG1KT mutant by broth microdilution method. It is filed as functional. (In general: In broth dilution the organism is exposed to a series of concentrations in liquid medium.)
In test [5] the test system is Enterococcus faecalis. Nature of the test: Antibacterial activity against Enterococcus faecalis JH2-2 containing ORI23 promoter by broth microdilution method. It is filed as functional. The essentials: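 Broth microdilution MIC in Mueller-Hinton broth per CA-SFM, three independent experiments; JH2-2 host carrying pORI23 vector. Narrow dilution series: ofloxacin 1–128 μg/ml (1, 1.5, 2 … 8, 16, 32, 64, 128), ciprofloxacin 0.5–64 μg/ml (0.5, 0.75, 1 … 4, 8, 16, 32, 64). Growth at 37°C.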

The test system of test [6] is Enterococcus faecalis. Nature of the test: Antibacterial activity against Enterococcus faecalis JH2-2-omega-pG1KT/pORI23::qnr-cat mutant with qnr gene complementation by broth microdilution method. It is filed as functional.
The subject of test [7] is Enterococcus faecalis. As to the kind of experiment: Antibacterial activity against Enterococcus faecalis JH2-2 containing ORI23::qnr-cat promoter mutant overexpressing qnr by broth microdilution method. The class given is functional.
Test [8] relates to Staphylococcus aureus. Nature of the test: Antibacterial activity against Staphylococcus aureus RN4220 containing ORI23::qnr-cat promoter mutant by twofold dilution method. The class given is functional. The essentials: as §1
The subject of test [9] is Lactococcus lactis. As to the kind of experiment: Antibacterial activity against Lactococcus lactis IL-1419 by twofold dilution method. The class given is functional. The essentials: (§2)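 Heterologous-expression MIC by standard twofold dilution; L. lactis IL-1419 transformed with pORI23 vector or pORI23::qnr-cat by electroporation, selected on erythromycin 5 μg/ml plus chloramphenicol 5 μg/ml; routine growth at 37°C on TS agar with 10% horse blood.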

In test [10] the test system is Lactococcus lactis. As to the kind of experiment: Antibacterial activity against Lactococcus lactis IL-1419 containing ORI23 promoter by twofold dilution method. The class given is functional. Put shortly: as §2
The test system of test [11] is Lactococcus lactis. Nature of the test: Antibacterial activity against Lactococcus lactis IL-1419 containing ORI23::qnr-cat promoter mutant by twofold dilution method. The class given is functional. The essentials: as §1
The subject of test [12] is Staphylococcus aureus. Nature of the test: Antibacterial activity against Staphylococcus aureus RN4220 by twofold dilution method. The class given is functional. Put shortly: as §1
For test [13], the system named is Staphylococcus aureus. Nature of the test: Antibacterial activity against Staphylococcus aureus RN4220 containing ORI23 promoter by twofold dilution method. The class given is functional. The essentials:
as §1

The test system of test [14] is Escherichia coli. As to the kind of experiment: Antibacterial activity against Escherichia coli DH10B by twofold dilution method. It is filed as functional. To be noted: K-12 substr. DH10B. Put shortly:
as §1

Test [15] concerns Escherichia coli. As to the kind of experiment: Antibacterial activity against Escherichia coli DH10B containing ORI23 promoter by twofold dilution method. It is filed as functional. To be noted: K-12 substr. DH10B. Put shortly:
as §1

The subject of test [16] is Escherichia coli. As to the kind of experiment: Inhibition of Escherichia coli DNA gyrase-mediated Escherichia coli pBR322 DNA supercoiling at 1 ug/mL in presence of 0.9 uM histidine6-tagged Enterococcus faecalis qnr protein preincubated before compound administration by agarose gel electrophoresis. Put shortly: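 Dialyzed C-terminal His6-tagged Qnr (from E. coli BL21(DE3), IPTG 1 mM, Ni-NTA purified, 0.9 μM) preincubated with E. coli gyrase 1 h at 25°C before drug; then 1 U gyrase, 0.5 μg relaxed pBR322, buffer with 1 mM ATP, pH 7.5, 37°C 30 min; readout by 1% agarose gel, ethidium bromide.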

Test [17] deals with Escherichia coli. Nature of the test: Inhibition of Escherichia coli DNA gyrase-mediated Escherichia coli pBR322 DNA supercoiling at 1 ug/mL by agarose gel electrophoresis. The essentials: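 Supercoiling assay: 1 U purified E. coli gyrase with 0.5 μg relaxed pBR322 in 35 mM Tris-HCl pH 7.5, 24 mM KCl, 4 mM MgCl2, 2 mM DTT, 1.8 mM spermidine, 1 mM ATP, 6.5% glycerol, 0.1 mg/ml albumin; drug incubated 1 h 25°C then 30 min 37°C; topoisomers resolved on 1% agarose, ethidium bromide, 16 h at 3.5 V/cm.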

For test [18], the system named is Enterococcus faecalis. Nature of the test: microbe, parasite or virus in culture. To be noted: ATCC 29212.

In brackets after ≈: the same amount, converted by molar mass. Activity calls are given as the source filed them. The rule behind the calls is not given here.

Turning to `O=C(O)c1cn(C2CC2)c2cc(N3CCNCC3)c(F)cc2c1=O` [CIPROFLOXACIN], the MIC is 0.032 µg/mL (≈ 0.0966 µM) against Escherichia coli [1]; 1.5 µg/mL (≈ 4.53 µM) in the test with Enterococcus faecalis [2]; 0.75 µg/mL (≈ 2.26 µM) against Enterococcus faecalis [3]; 1.75 µg/mL (≈ 5.28 µM) with Enterococcus faecalis [4]; 2 µg/mL (≈ 6.04 µM) in the test with Enterococcus faecalis [5]; 8 µg/mL (≈ 24.1 µM) with Enterococcus faecalis [6]. In addition, the MIC in the test on Enterococcus faecalis [7] was 8 µg/mL (≈ 24.1 µM); against Staphylococcus aureus [8] it was 2 µg/mL (≈ 6.04 µM); in the test with Lactococcus lactis [9], 2 µg/mL (≈ 6.04 µM); against Lactococcus lactis [10] it was 2 µg/mL (≈ 6.04 µM).

With `C[C@H]1COc2c(N3CCN(C)CC3)c(F)cc3c(=O)c(C(=O)O)cn1c23.C[C@H]1COc2c(N3CCN(C)CC3)c(F)cc3c(=O)c(C(=O)O)cn1c23.O` [LEVOFLOXACIN], the MIC against Lactococcus lactis [11] is 2 µg/mL; with Escherichia coli [1], 0.125 µg/mL; with Staphylococcus aureus [12], 0.25 µg/mL; against Staphylococcus aureus [13], 0.25 µg/mL; with Staphylococcus aureus [8], 1 µg/mL; in the test with Lactococcus lactis [9], 0.5 µg/mL. For the same compound, the MIC against Lactococcus lactis [10] was 0.5 µg/mL.

For `COc1c(N2C[C@@H]3CCCN[C@@H]3C2)c(F)cc2c(=O)c(C(=O)O)cn(C3CC3)c12` [MOXIFLOXACIN], the MIC was 1 µg/mL (≈ 2.49 µM) in the test on Lactococcus lactis [11]; 0.002 µg/mL (≈ 0.00498 µM) in the test on Escherichia coli [14]; 0.002 µg/mL (≈ 0.00498 µM) in the test on Escherichia coli [15]; 0.032 µg/mL (≈ 0.0797 µM) against Escherichia coli [1]; 0.25 µg/mL (≈ 0.623 µM) against Staphylococcus aureus [8]; 0.25 µg/mL (≈ 0.623 µM) against Lactococcus lactis [9]. In the test with Lactococcus lactis [10], this compound showed an MIC of 0.25 µg/mL (≈ 0.623 µM).

Take `CC1COc2c(N3CCN(C)CC3)c(F)cc3c(=O)c(C(=O)O)cn1c23` (centres undefined) [OFLOXACIN]: the MIC came to 4 µg/mL (≈ 11.1 µM) with Lactococcus lactis [11]; 0.125 µg/mL (≈ 0.346 µM) against Escherichia coli [1]; 3 µg/mL (≈ 8.3 µM) in the test on Enterococcus faecalis [2]; 1.5 µg/mL (≈ 4.15 µM) in the test on Enterococcus faecalis [3]; 3 µg/mL (≈ 8.3 µM) in the test with Enterococcus faecalis [4]; 3.5 µg/mL (≈ 9.69 µM) in the test with Enterococcus faecalis [5]. Besides, the MIC against Enterococcus faecalis [6] turned out to be 32 µg/mL (≈ 88.6 µM); against Enterococcus faecalis [7], 32 µg/mL (≈ 88.6 µM); against Staphylococcus aureus [12] it was 0.5 µg/mL (≈ 1.38 µM); against Staphylococcus aureus [13], 0.5 µg/mL (≈ 1.38 µM); in the test with Staphylococcus aureus [8], 2 µg/mL (≈ 5.53 µM); against Lactococcus lactis [9], 1 µg/mL (≈ 2.77 µM). Also, the MIC is 1 µg/mL (≈ 2.77 µM) with Lactococcus lactis [10] and 2 µg/mL (≈ 5.53 µM) against Enterococcus faecalis [18]. For the same compound, the outcome in the test on Escherichia coli [16] was inactive. Moreover, the result in the test on Escherichia coli [17] was Active.

Take `C[C@@H]1CN(c2c(F)c(N)c3c(=O)c(C(=O)O)cn(C4CC4)c3c2F)C[C@H](C)N1` [SPARFLOXACIN]: the MIC is 4 µg/mL (≈ 10.2 µM) against Lactococcus lactis [11]; 0.002 µg/mL (≈ 0.0051 µM) in the test with Escherichia coli [14]; 0.004 µg/mL (≈ 0.0102 µM) in the test on Escherichia coli [15]; 0.064 µg/mL (≈ 0.163 µM) against Escherichia coli [1]; 0.125 µg/mL (≈ 0.319 µM) in the test with Staphylococcus aureus [12]; 0.125 µg/mL (≈ 0.319 µM) against Staphylococcus aureus [13]. Besides, the MIC came out at 1 µg/mL (≈ 2.55 µM) against Staphylococcus aureus [8], 0.5 µg/mL (≈ 1.27 µM) in the test on Lactococcus lactis [9] and 0.5 µg/mL (≈ 1.27 µM) in the test on Lactococcus lactis [10].
